Laboratory results as given in publication PMC8551014 (Nature chemical biology, 2021).
Entries after “also recorded” stand apart in the source; their conditions may differ.

Legend:
[1] = target: dpIRE1α* (dephosphorylated IRE1α*) (Homo sapiens, UniProt O75460); experiment: In vitro determination of dpIRE1α*–inhibitor complex Kdimer; format: biochemical; settings: relative to apo-dpIRE1α*
Summary of the method: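 IRE1α* dephosphorylated overnight at 4 °C with λ-PPase (5:1 molar) in HEPES pH 7.5/NaCl/1 mM MnCl2/DTT/Brij 35; checked by phospho-protein blot. Then titrated two-fold from 2 or 4 μM in Tris pH 7.5 assay buffer; 30 min RT with 50 μM test compound. Alexa647-quencher XBP1 mini-substrate (6 μM final). Fluorescence ex 650/em 665 nm. n=3, mean ± SEM.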

XBP1 mRNA splicing = XBP1 mRNA splicing in ER-stressed INS-1 cells; format: cell-based, rat; settings: INS-1 cells treated with brefeldin A or thapsigargin and KIRA8
Summary of the method: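 Parental INS-1 cells on poly-D-lysine, grown 48 h. Test compound or DMSO given 1 h before brefeldin A, thapsigargin or DTT. In the sequential format: 10 μM first compound for 30 min, then second compound (0.5 or 1 μM) for 30 min, then 2 mM DTT. Intron-spanning XBP1 RT-PCR, PstI digest, EtBr gel, % spliced. n=3, mean ± SEM; two-tailed t-test versus DTT.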

[2] = system: mouse splenocytes (C57BL/6); experiment: ELISA for secreted IgM from LPS-treated splenocytes; format: cell-based; settings: 1 μg/mL LPS for three days, 20 μM-1.25 μM
Summary of the method: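 C57BL/6 splenocytes, red cells lysed, CellTrace Violet-loaded, plated at 2.5 × 10^5 cells/well in complete RPMI; ±1 μg/ml LPS; test compound in two-fold dilutions (20–1.25 μM) from DMSO at 1:2000 final; 3 days, 37 °C, 5% CO2. Supernatant IgM by ELISA: 1 μg/ml goat anti-IgM capture, anti-IgM-HRP (1:3000), TMB, 1 N H2SO4 stop, A450. n=3, mean ± SEM; one-tailed t-test.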

IRE1α* = IRE1α* (Homo sapiens, UniProt O75460); experiment: In vitro determination of IRE1α*–inhibitor complex Kdimer; format: biochemical; settings: inhibitor-bound IRE1α*
[3] = system: mouse splenocytes (C57BL/6); experiment: Plasma cell differentiation of LPS-treated mouse splenocytes, flow cytometry; format: cell-based
Summary of the method: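 Splenocytes cultured 3 days ±1 μg/mL LPS with test compound (20–1.25 μM, two-fold, DMSO 1:2000). Cells stained with LIVE/DEAD near-IR (1:1000, 20 min, ice), then anti-CD19/CD45R/CD138 (15 min, ice), then permeabilized for intracellular XBP1s. Plasmablasts gated as CD19+ B220-low CD138-high; division from vital-dye dilution. n=3, mean ± SEM; one-tailed t-test.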

[4] = 1 μg/mL LPS for three days, 20 μM-1.25 μM

Sequence of dpIRE1α* (dephosphorylated IRE1α*) (O75460 547-977): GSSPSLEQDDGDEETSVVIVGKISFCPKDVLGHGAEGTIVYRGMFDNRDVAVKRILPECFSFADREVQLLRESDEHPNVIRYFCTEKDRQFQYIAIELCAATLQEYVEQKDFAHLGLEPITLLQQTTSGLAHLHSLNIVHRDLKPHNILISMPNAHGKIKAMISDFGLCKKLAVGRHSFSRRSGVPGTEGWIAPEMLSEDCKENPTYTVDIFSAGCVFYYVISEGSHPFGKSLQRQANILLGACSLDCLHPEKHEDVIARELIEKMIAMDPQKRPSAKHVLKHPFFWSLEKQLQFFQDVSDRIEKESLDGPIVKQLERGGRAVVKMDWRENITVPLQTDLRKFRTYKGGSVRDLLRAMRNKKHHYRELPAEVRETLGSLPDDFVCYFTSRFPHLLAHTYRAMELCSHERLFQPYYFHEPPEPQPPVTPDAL
Sequence of IRE1α* (O75460 547-977): as above

Structure (SMILES)	lowering of Kdimer of dpIRE1α* when complexed to ligand [1]	XBP1 mRNA splicing (XBP1 mRNA splicing)	IgM secretion [2]	formation of RNase active dimers / dimerization affinity of IRE1α* (IRE1α*)	XBP1s expression in B cells [3, 4]	plasma cell differentiation, CD138+ [3, 4]	toxicity to splenocytes ([3]; 10 μM and 20 μM KIRA8, LPS, three days)
O=C(Nc1c[nH]nc1-c1nc2ccc(CN3CCOCC3)cc2[nH]1)NC1CC1 [AT9283]	~ 80 times	–	–	–	–	–	–
NC(=O)Nc1cc(-c2cccc(F)c2)sc1C(=O)N[C@H]1CCCNC1 [AZD7762]	~ 80 times	–	–	–	–	–	–
Cc1ccc2c(NS(=O)(=O)c3ccccc3Cl)cccc2c1Oc1ncccc1-c1ccnc(N[C@H]2CCCNC2)n1 [KIRA8]	–	completely suppresses; also recorded: almost completely suppressed	reductions	unable to form RNase active dimers at any concentration tested	reductions	reductions	cellular toxicity
